rCAG RNA binder: binds r(CAG) RNA repeats; r(CAG) RNA repeat, TO-PRO-1 dye displacement fluorescence; inhibition, % at 3 µM; 370,000 tested, 1.3% active; AID 651821;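 active = inhibition above the plate cutoff, the mean of all test compounds on that plate plus 3 SD, cut at about 35% in these data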;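 also: 0% = DMSO alone and 100% = 100 µM mitoxantrone as full dye displacement; higher means more dye released from RNA so lower well fluorescence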
TCR-CD3 inh: inhibitors of human TCR-CD3 interaction | TAMRA-labeled TCR probe fluorescence, biochemical | inhibition, % at 9.4 µM | 360,000 tested, 0.37% active | AID 651800; in the data active = inhibition above about 19%;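 also: recombinant mutant TCR 2C K166C tagged with TAMRA read by polarization; 0% = receptor in buffer alone and 100% = receptor with positive control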
HTRA1 inh: HTRA1 (human) protease inhibition; Q92743; recombinant HTRA1, FP-rhodamine activity-based probe, fluorescence polarization; inhibition, % at 5.96 µM; 340,000 tested, 0.5% active; AID 504803; in the data active = inhibition above about 36%;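 also: 0% = enzyme with DMSO and 100% = wells lacking enzyme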
SIAE primary: blocks human sialic acid acetylesterase | SIAE FP-Rh probe binding, fluorescence polarization | AID 1053197 | inhibition, % at 9.66 µM | Q9HAT2 | 370,000 tested, 0.69% active;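 active = inhibition above a cutoff: mean of compounds within the control limits plus 3 SD of those, cut at about 17% in these data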;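 also: 0% = plate median of compound wells and 100% = probe without SIAE protein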
ABHD4 inh: inhibits mouse alpha/beta hydrolase domain 4. Q8VD66. purified mABHD4, FP-Rh probe fluorescence polarization. inhibition, % at 8.92 µM. 370,000 tested, 0.54% active. AID 720543;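 active = inhibition exceeding the mean over every tested compound plus 3 SD, cut at about 30% in these data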;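 also: 0% = plate median of compound wells and 100% = S159A mutant with DMSO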
Target sequence (Q8VD66 whole entry, looked up, the tested form may be a part): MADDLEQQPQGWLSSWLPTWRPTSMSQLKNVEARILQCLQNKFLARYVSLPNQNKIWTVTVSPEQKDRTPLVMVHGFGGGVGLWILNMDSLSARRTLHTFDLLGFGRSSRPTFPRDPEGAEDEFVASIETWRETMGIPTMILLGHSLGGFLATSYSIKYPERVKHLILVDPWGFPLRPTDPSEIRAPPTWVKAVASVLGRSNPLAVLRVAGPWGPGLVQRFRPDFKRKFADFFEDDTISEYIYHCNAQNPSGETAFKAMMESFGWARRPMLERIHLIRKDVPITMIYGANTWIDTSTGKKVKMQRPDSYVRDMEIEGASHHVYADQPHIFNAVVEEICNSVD
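Material: mouse ABHD4 enzyme, wild type; Benchmarks: S159A mutant high control, sample median low control; Buffer or medium: HEPES pH 7.0, NaCl, Pluronic buffer; Signal: fluorescence polarization; Read-out: percent inhibition of probe binding, normalized to plate controls; Timing: pre-incubation 45 min, probe exposure 60 min, at 25 °C; Dosing: 8.92 µM, single dose.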
PRMT1 inh: PRMT1 (human) inhibition, primary screen. 370,000 tested, 1.3% active. inhibition, % at 2.79 µM. Q99873. AID 652257. recombinant PRMT1, activity-based probe fluorescence polarization;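 active = inhibition above about 21% made by adding two undisclosed values, limit read from the data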
Target sequence (Q99873 whole entry, looked up): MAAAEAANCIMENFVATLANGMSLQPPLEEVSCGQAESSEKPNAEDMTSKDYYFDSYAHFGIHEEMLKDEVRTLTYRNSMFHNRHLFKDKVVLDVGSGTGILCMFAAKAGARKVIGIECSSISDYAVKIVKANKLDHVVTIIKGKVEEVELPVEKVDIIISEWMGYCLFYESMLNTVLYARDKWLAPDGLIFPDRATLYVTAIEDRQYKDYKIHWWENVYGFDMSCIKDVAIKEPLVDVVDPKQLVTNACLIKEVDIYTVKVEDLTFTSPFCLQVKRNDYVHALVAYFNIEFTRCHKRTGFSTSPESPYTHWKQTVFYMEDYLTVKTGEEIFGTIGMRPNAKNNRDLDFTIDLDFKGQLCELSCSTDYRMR
rCAG binder conf: r(CAG) RNA repeat binding, confirmation | shares compounds with rCAG RNA binder | TO-PRO-1 dye displacement fluorescence | inhibition, % at 3 µM | 4,300 tested, 70% active | AID 652065;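 active = inhibition above a per-plate cutoff, the mean inhibition of sample wells plus 3 SD, cut at about 35% in these data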;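 also: loss of TO-PRO-1 fluorescence as compound displaces dye from 1x1 AA loop RNA; 0% = DMSO only wells and 100% = 100 µM mitoxantrone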
DNA CAG counter: disrupts DNA CAG TO-PRO-1 complex, flagging rCAG hits; 4,300 tested, 94% active; shares compounds with rCAG RNA binder; d(CAG) DNA oligo TO-PRO-1 dye displacement, fluorescence; inhibition, % at 3 µM; AID 652068;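 active = inhibition above its plate's cutoff, the mean test-well inhibition plus 3 SD, cut at about 4.8% in these data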;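 also: 0% = DNA dye mix with DMSO and 100% = 100 µM mitoxantrone; hits displace the dye from DNA and so lower well fluorescence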
dCAG dye DR: counter-screen for rCAG binders: inhibitors of DNA CAG TO-PRO-1 complex; shares compounds with rCAG RNA binder; DNA CAG/GTC duplex TO-PRO-1 dye displacement fluorescence; IC50, µM; 250 tested, 20% active; in the data active = IC50 below about 10 µM
* hit, by the source's call; i = inactive; x = no result shown. An excerpt weighted towards active compounds, which were near 3.5% of everything screened.

SMILES | rCAG RNA binder | TCR-CD3 inh | HTRA1 inh | SIAE primary | ABHD4 inh | PRMT1 inh | rCAG binder conf | DNA CAG counter | others
CC1(C(=O)NS(=O)(=O)c2ccc(Cl)s2)CCN1C(=O)c1ccccc1CCc1ccccc1 (stereo unspecified) | 71* | -1 | x | -1 | -5 | 7 | 72* | 31* | dCAG dye DR=3*
CC1=CCC(C(=O)O)C(C(=O)Nc2ccc(-c3nc4ccc(C)cc4s3)cc2)C1 (stereo unspecified) | 67* | -7 | -34 | -24 | -7 | -3 | 73* | 36*
O=C(Nc1ccc2c(c1)OCO2)NC1CCCCN(Cc2cccc(Cl)c2)C1=O (stereo unspecified) | 4 | x | x | 0 | 2 | 3 | x | x
Cc1ccc(NC(=O)COC(=O)CSC(=S)N2CCOCC2)cc1C | -4 | -9 | 6 | -5 | 1 | 3 | x | x
O=C(O)CC/C(=N\Nc1ccccc1[N+](=O)[O-])c1cccs1 | x | x | 18 | x | x | x | x | x
CCOC(=O)[C@@]12CCCC3=C1N(CCC3)C(=O)[C@H]2CC(=O)NCc1ccc(C)o1 | 2 | x | x | 5 | 2 | 2 | x | x
Cc1ccc(S(=O)(=O)N2[C@@H](c3ccc(F)cc3)C(C(=O)O)=CC[C@H]2c2cccs2)cc1 | 43* | -1 | -9 | -1 | 4 | 0 | 37* | 9.9*
CCOC(=O)[C@]12CCCCC/C=C\1N(CCc1ccc(Cl)cc1)C(=O)[C@H]2CC(=O)N1CCCCC1 | 3 | x | x | 1 | 5 | 2 | x | x
CN(C(=O)CSc1nc(-c2ccc(C(C)(C)C)cc2)c(C#N)c(=O)[nH]1)C1CCCCC1 | 70* | 3 | -55 | -14 | -63 | 0 | 84* | 50*
c1ccc(Cn2c(SCC3CCC3)nnc2-c2cccnc2)cc1 | -1 | x | x | 1 | 3 | 1 | x | x
COc1ccc(S(=O)(=O)NNC(=O)c2cc3cc4ccccc4nc3s2)cc1 | 35* | 4 | -4 | 2 | -15 | 0 | 23 | 6.4*
O=C(CSc1nnc(-c2ccco2)n1-c1ccc(Cl)cc1)Nc1ccc(S(=O)(=O)Nc2nccs2)cc1 | 62* | x | x | -8 | -14 | -3 | 57* | 20*
COc1cc(C)c(/C=C/C(C)=C/C=C/C(C)=C/C(=O)O)c(C)c1C | 47* | -8 | -5 | 3 | -2 | 2 | 54* | 17*
Cc1ccc(S(=O)(=O)N2[C@@H](c3ccc(C(C)(C)C)cc3)C(C(=O)O)=CC[C@H]2c2cccs2)cc1 | 81* | 1 | -40 | -7 | 12 | 3 | 73* | 34* | dCAG dye DR=9.5*
O=c1c(-c2ccc(O)cc2)coc2cc(O)cc(O)c12 | -1 | -8 | -2 | -6 | 2 | 2 | x | x
CCCOc1ccc(C(=O)Nc2ccc(S(=O)(=O)Nc3onc(C)c3C)cc2)cc1 | 49* | -2 | 0 | 3 | -1 | 0 | 28 | 5.2*
Cc1cc(C)c(NC(=O)COC(=O)C2=COCCO2)c(C)c1 | 2 | 5 | 2 | 6 | -2 | -2 | x | x
COc1cc(O)c([C@@H](CC(=O)N2CC(C)CC(C)C2)c2ccc3c(c2)OCO3)c(OC)c1 (stereo partly specified) | x | x | x | 1 | -12 | -2 | x | x
CCS(=O)(=O)C1=NN2C(=N)/C(=C\c3ccc(OCCOc4cccc(OC)c4)c(OC)c3)C(=O)N=C2S1 | 49* | 2 | -52 | -21 | -10 | -2 | 91* | 76*
Cc1ccc(-c2csc(NC(=O)c3cccc(C)c3)c2C(=O)O)cc1 | 77* | 4 | -40 | -6 | -16 | 3 | 58* | 21*
COc1cc(C(=O)Nc2c(C(=O)O)[nH]c3ccc(Br)cc23)cc(OC)c1OC | 84* | 3 | 20 | 1 | 4 | 1 | 78* | 40*
COc1ccc(-c2nc(C)sc2CC(=O)O)cc1 | -3 | -2 | 2 | -3 | 6 | 1 | x | x
Oc1csc(Cc2nc(-c3ccc4ccccc4c3)cs2)n1 | 36* | -4 | 10 | -9 | 27 | 3 | 32 | 18*
Cn1cc(C(=O)Nc2ccc(F)c(Cl)c2)cn1 | 1 | 9 | 2 | 4 | 5 | -2 | x | x
Cc1cc(C)nc(SC(C(=O)O)c2ccccc2)n1 (stereo unspecified) | -2 | -3 | 4 | -4 | -7 | 2 | x | x
SMILES | rCAG RNA binder | TCR-CD3 inh | HTRA1 inh | SIAE primary | ABHD4 inh | PRMT1 inh | rCAG binder conf | DNA CAG counter | others
COc1cccc(/C=N/Nc2snc(SC)c2C#N)c1 | 47* | -7 | -4 | 12 | 15 | 13 | 36* | 15*
O=C(CC1S/C(=N/N=C/c2c[nH]c3ccccc23)NC1=O)Nc1ccccc1 (stereo unspecified) | 60* | -5 | -3 | -8 | -11 | 2 | 45* | 15*
O=C(COc1ccc(F)cc1Cl)Nc1ccc(S(=O)(=O)Nc2nccs2)cc1 | 43* | 3 | -5 | -10 | -10 | 1 | 40* | 13*
Clc1ccc(CN(Cc2ccc(Cl)cc2)c2nn[nH]n2)cc1 | 39* | -4 | -8 | -7 | 4 | 5 | 27 | 5.4*
CCCCCCCCCCOC(=O)Cn1c(COc2ccc(OC)cc2)[n+](C)c2ccccc21 | x | x | 18 | x | x | x | x | x
O=S(=O)(Nc1ccc(S(=O)(=O)N2CCCCCC2)cc1)c1cccs1 | 22 | 2 | -3 | -3 | -7 | 5 | x | x
O=C(c1ccco1)[C@@H]1[C@@H]2C(=O)N(c3ccc(F)cc3)C(=O)[C@@H]2C2c3ccccc3C=CN21 (stereo partly specified) | 17 | -1 | x | 1 | 5 | 16 | x | x
CCC(=O)NC(c1ccco1)c1cc(Cl)c2cccnc2c1OC (stereo unspecified) | -1 | -4 | -3 | 0 | 11 | 1 | x | x
O=C(NNC(=O)c1ccccc1Cl)c1cccs1 | 0 | -5 | 6 | 10 | 4 | -4 | x | x
CCOc1ccc(NC(=O)/C(C#N)=C/c2cn(CC(=O)O)c3ccccc23)cc1 | 56* | 0 | -3 | -6 | -1 | 4 | 50* | 15*

Screening data as filed in PubChem BioAssay.
